Results as given in PubChem BioAssay AID522 (The Scripps Research Institute Molecular Screening Center, 2006).
The whole screen tested about 65,000 compounds, of which about 1,200 (1.8%) were called active. For the sample, actives were picked, then their nearest neighbours and some compounds at random. A number with no mark means an inactive call.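 The calls were made as follows: active = activation above the mean activation of all tested compounds plus 3 SD (cut at about 50% in these data); inactive = the rest.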

These compounds were tested against Steroidogenic factor 1 (Homo sapiens) (UniProt Q13285) (assay: activators of human SF-1, primary screen, cell-based, CHO-K1, Gal4-SF-1 LBD, luciferase luminescence (AID 522)). Details: CHO-K1 Gal4-SF-1 LBD luciferase reporter; at 10 µM; active compounds read high; % increase over DMSO SF-1-specific signal.
Chain of Steroidogenic factor 1 (Homo sapiens) (Q13285 whole entry, looked up, the tested form may be a part): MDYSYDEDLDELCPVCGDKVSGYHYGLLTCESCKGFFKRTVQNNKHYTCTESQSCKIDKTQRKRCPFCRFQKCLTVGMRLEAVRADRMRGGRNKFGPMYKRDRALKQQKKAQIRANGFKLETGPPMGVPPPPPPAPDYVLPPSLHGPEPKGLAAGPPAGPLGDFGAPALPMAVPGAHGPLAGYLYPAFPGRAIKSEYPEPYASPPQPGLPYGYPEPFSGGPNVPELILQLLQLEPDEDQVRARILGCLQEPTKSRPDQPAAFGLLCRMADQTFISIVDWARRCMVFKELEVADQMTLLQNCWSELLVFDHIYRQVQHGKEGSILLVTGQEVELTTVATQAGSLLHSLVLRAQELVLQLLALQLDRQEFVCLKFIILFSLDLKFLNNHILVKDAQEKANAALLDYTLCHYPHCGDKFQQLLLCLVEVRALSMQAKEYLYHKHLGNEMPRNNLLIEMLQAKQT
In short: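 System: CHO-K1 cells with Gal4–hSF-1 LBD chimera plus Gal4-driven luciferase; quantity: 4,000 CHO-K1 cells per well; compound: one dose, 10 µM compound, 1% DMSO; times: 20 h compound treatment, 37 °C; measured by: SteadyLite luciferase luminescence; read-out: percent activation versus DMSO; benchmarks: DMSO and mock-transfected background; replicates: one test per compound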

Row | Structure (SMILES) | activation
1 | COc1cccc(N(CC(=O)Nc2cccc(N(C)S(C)(=O)=O)c2)S(C)(=O)=O)c1 | 1.3%
2 | Cn1c2c(c(=O)n(C)c1=O)C(c1ccc(O)cc1)Nc1ccccc1O2 (centres undefined) | -0.7%
3 | O=C(c1cc(-c2ccc(O)cc2)on1)N1CCCc2ccccc21 | 47.5%
4 | Cc1cccc(-n2nc3c(c2NC(=O)c2ccc(Br)o2)CSC3)c1C | 9.6%
5 | COc1ccc(-n2ncc3c(N4CCCc5ccccc54)ncnc32)cc1 | 33.2%
6 | COc1ccc(S(=O)(=O)N2CCN(C(=O)c3cccs3)CC2)cc1OC | -5.5%
7 | CS(=O)(=O)N1CCN(C(=O)Cc2ccccc2)CC1 | 3.5%
8 | CCCCOc1ccc(-c2ncc(C(=O)OCC)c(N)n2)cc1 | 49.8% (active)
9 | O=C(COc1cccc(-n2cnnn2)c1)NCCC1=CCCCC1 | -3.3%
10 | Cc1ccc(C(=O)NC2CC(C)(C)NC(C)(C)C2)c(C)c1 | 4.3%
11 | Cc1nc2c(c(=O)n1Cc1ccco1)c1nc3ccccc3nc1n2Cc1ccccc1 | -2.3%
12 | O=C(Nc1cccc2cccnc12)c1cccc(N2C(=O)CCC2=O)c1 | 9%
13 | CN(C)CCSc1nc(N)c2c3c(sc2n1)COC(C)(C)C3 | 3.5%
14 | COc1ccc(OC)c(N=Cc2c(O)[nH]c3ccccc23)c1 | 0.1%
15 | COC(=O)C(NC(C)=O)(Nc1nc2c(s1)CCCC2)C(F)(F)F (centres undefined) | -0.1%
16 | Cc1cc(C(F)(F)F)c(C#N)c(SCC(=O)NC2CC2)n1 | -6.7%
17 | CCc1nnc(NC(=O)CSc2nnc(COc3ccc(C#N)cc3)n2-c2ccccc2)s1 | 0.6%
18 | Cc1ccccc1Cn1c(=O)[nH]c2ccccc21 | -12.9%
19 | CC(C)(C)c1ccc(C(=O)CSc2ncn[nH]2)cc1 | 57.1% (active)
20 | COc1ccccc1NC(=O)c1ccc(C)s1 | 50.1% (active)
21 | CCC(=O)NC(=Nc1nc2ccccc2s1)NC(=O)CC | 60.7% (active)
22 | O=C(Nn1cnc2ccccc2c1=O)c1ccc(F)cc1Cl | 64.7% (active)

Row | Structure (SMILES) | activation
23 | CC(Cc1cccs1)NC(=O)NC1CCCCC1 (centres undefined) | 41.1%
24 | CC(=O)Nc1ccc(S(=O)(=O)N2CCN(CCCOc3cc(C)ccc3C)CC2)cc1 | -14.5%
25 | COc1ccc(-n2nnnc2SCC(=O)c2ccc(OC)c(OC)c2)cc1 | -4.4%
26 | CCc1ccccc1NC1c2ccccc2C(=O)N1c1cccnc1 (centres undefined) | -5.1%
27 | CCc1nnc(NC(=O)c2cccs2)s1 | 50% (active)
28 | CCOc1ccc(Nc2oc(Cc3ccccc3)nc2C#N)cc1 | 39.8%
29 | CN(C(=O)CSc1nnnn1-c1ccccc1)C1CCCCC1 | 34.6%
30 | CCc1ccccc1N(CC(=O)NCCSCc1ccco1)S(C)(=O)=O | 4.6%
31 | CCOC(=O)c1ccc(-c2ccc(C(=O)Nc3cccnc3)o2)cc1 | 51.3% (active)
32 | CC(C)C(=O)Nc1cccc(C(=O)Nc2ccc3c(c2)OCO3)c1 | 55% (active)
33 | COc1ccccc1OCCC(=O)OCC(=O)NC(=O)NC(C)(C)C | 8.8%
34 | COc1cc(C2C3C(=O)N(c4ccccc4)C(=O)C3ON2c2ccccc2)ccc1O (centres undefined) | 51.7% (active)
35 | C=CCn1c(CC(=O)Nc2cccc(OC)c2)nnc1SCC(=O)NC1CCCCC1 | 12.8%
36 | CCOc1cccc(NC(=O)C2CCCN(S(=O)(=O)c3ccc(OC)cc3)C2)c1 (centres undefined) | 0.1%
37 | Cc1ccc(C(=O)CSc2nc3ccccc3c(=O)n2N)o1 | 32.8%
38 | O=C(CCC(=O)N1CCN(S(=O)(=O)c2ccccc2)CC1)NC1CCCc2ccccc21 (centres undefined) | -3.9%
39 | Cc1cc(NC(=O)c2cnn3cccnc23)n(-c2ccccc2)n1 | 2.1%
40 | O=C(CN1C(=O)NC2(CCCCC2)C1=O)NCCC1=CCCCC1 | 2.8%
41 | O=C(Nc1ccc(Cl)cn1)c1cnn2cccnc12 | 63.8% (active)
42 | COc1ccc(-c2nc(-c3ccccc3)no2)c(OC)c1 | -82.9%
43 | COc1ccc(NC(=O)c2cccc(NC(=O)c3ccco3)c2)c(OC)c1 | -29.9%
44 | CCOc1ccccc1Nc1nnc(SCC(=O)Nc2cc(C)on2)s1 | -12.5%

Row | Structure (SMILES) | activation
45 | COc1cc(C2C(C#N)=C(C)NC3=C2C(=O)CC(C)(C)C3)ccc1O (centres undefined) | 1.5%
46 | Cc1nc2nc(SCC(=O)NCc3ccco3)nn2c(C)c1Cc1ccccc1 | 5.7%
47 | CCOC(=O)c1sc(/N=C/Nc2nc(C)c(C(=O)OCC)s2)nc1C | -2%
48 | CC(Sc1sc(=S)sc1SC(C)C(=O)O)C(=O)O (centres undefined) | -6.9%
49 | Cc1ccc(Cn2c(NC(=O)c3ccco3)nc3ccccc32)cc1 | -1.8%
50 | COc1ccc(Cn2nnc3c(=O)[nH]c(C4CCN(C(=O)c5ccccc5Cl)CC4)nc32)cc1 | -2.2%
51 | CCCCOc1ccc(NC(=O)CSCC(=O)OCC)cc1 | -6.4%
52 | COc1cc(NS(=O)(=O)c2ccccc2)ccc1-n1nc(C)cc1C | -10.6%
53 | CC(=O)N1CCC(C(=O)Nc2nc(-c3ccccc3)ns2)CC1 | -1.6%
54 | COC(=O)c1sc(NC(=O)c2csc3c2CCCC3)nc1C | 50.9% (active)
55 | COc1ccc(CC(=O)Nc2ccc(-c3nnc(-c4ccc(C)cc4)o3)cc2)cc1 | -47.6%
56 | Nc1ncc(-c2cc3ccccc3oc2=O)s1 | 79.3% (active)
57 | CCCC(=O)N=c1sc2cccc(F)c2n1C | 17.9%
58 | COC(=O)[C@H](C(C)C)n1c(C)c(C(C)=O)c(C(C)=O)c1C | 5.7%
59 | O=C1CC(N2CCN(C(c3ccccc3)c3ccccc3)CC2)C(=O)N1 (centres undefined) | -23%
60 | Clc1ccc(Cc2nnc(-c3cccs3)o2)cc1 | 59.5% (active)
61 | C=CCn1c(=O)c2ccccc2n2c(SCC(=O)N3CCCc4ccccc43)nnc12 | -8.3%
62 | Cc1ccc(C2CC(=O)NC(SCC(=O)OCc3ccccc3)=C2C#N)o1 (centres undefined) | -4.2%
63 | Cc1cccc(N2CCN(Cc3c(C)n(C)n(-c4ccccc4)c3=O)CC2)c1C | 15.3%
64 | Cc1nnc(NC(=O)CCC(=O)N2CCC(C)CC2)s1 | 0.2%
